High-throughput results as filed in PubChem BioAssay.
Compounds with a hit are over-represented: about 3.8% of the library has one in this group of screens.
KCNK3 inh = human KCNK3 channel inhibition, primary screen. O14649. CHO-KCNK3 thallium flux, FluxOR fluorescence; hits give low values. B-score at 10 µM. hit rate 0.84% among 340,000;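 active = B-score under library mean minus 4 SD, starting fluorescence ratio at most library mean plus 5 SD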;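 note: more negative B-score means stronger inhibition of thallium flux through KCNK3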
hERG protect = compounds protecting human hERG from proarrhythmic drug block; Q12809; CHO-hERG, FluxOR thallium flux, dofetilide IC70 present; activation (rescue from dofetilide block), less the hit threshold, % at 10 µM; hit rate 0.51% among 310,000; AID 1511;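 active = activation above the mean of controls blocked by dofetilide plus 5 SD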;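 note: thallium influx through hERG after potassium depolarization seen as dye fluorescence rise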
Kir21 block = inhibitors of mouse Kir2.1 inward-rectifier potassium channel; HEK293-Kir2.1, FluxOR thallium flux fluorescence; hits give low values; B-score at 10 µM; hit rate 0.85% among 310,000; AID 1672;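 active = fluorescence ratio B-score at or below minus 3 SD of library scores, with starting-brightness B-score within 2 SD, cut at about -4.2 in these data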;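 note: channel flux triggered by added potassium and thallium sulfate stimulus; B-score of peak minus minimum fluorescence over baseline after thallium stimulus; more negative B-score means stronger Kir2.1 block with less thallium influx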
KCNQ1 block = blocks the human KCNQ1 potassium channel; B-score at 10 µM; hit rate 1.3% among 310,000; P51787; CHO-K1 KCNQ1, FluxOR thallium flux fluorescence; hits give high values;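 active = compounds whose thallium flux B-score, printed positive for inhibition, exceeds three library SD while starting fluorescence stays within three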;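 note: channel opened by potassium depolarization with thallium stimulus after 20 min compound exposure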
Target sequence (P51787 whole entry, looked up): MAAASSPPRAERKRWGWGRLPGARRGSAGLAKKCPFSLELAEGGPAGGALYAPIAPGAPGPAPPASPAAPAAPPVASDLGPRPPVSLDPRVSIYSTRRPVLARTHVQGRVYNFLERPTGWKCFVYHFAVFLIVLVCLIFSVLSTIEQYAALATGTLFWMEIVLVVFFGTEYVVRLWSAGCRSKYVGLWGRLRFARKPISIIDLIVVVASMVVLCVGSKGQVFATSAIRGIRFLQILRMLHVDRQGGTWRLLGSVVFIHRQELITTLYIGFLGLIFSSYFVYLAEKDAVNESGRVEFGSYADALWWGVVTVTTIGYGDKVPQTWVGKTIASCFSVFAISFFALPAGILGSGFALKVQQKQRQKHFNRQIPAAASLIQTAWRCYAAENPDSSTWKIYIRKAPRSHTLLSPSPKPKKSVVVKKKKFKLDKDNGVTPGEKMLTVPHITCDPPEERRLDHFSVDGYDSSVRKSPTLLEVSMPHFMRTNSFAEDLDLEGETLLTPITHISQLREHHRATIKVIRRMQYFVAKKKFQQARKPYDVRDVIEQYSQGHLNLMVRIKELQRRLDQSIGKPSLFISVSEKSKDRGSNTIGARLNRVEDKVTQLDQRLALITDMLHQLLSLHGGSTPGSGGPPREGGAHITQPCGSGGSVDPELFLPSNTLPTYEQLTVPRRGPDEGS
KCNK9 inh = inhibitors of human KCNK9 two-pore domain potassium channel; B-score at 10 µM; Q9NPC2; hit rate 1.2% among 310,000; HEK293 KCNK9, FluxOR thallium flux fluorescence; hits give low values;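 active = ratio B-score over 3 SD below the library mean, with starting fluorescence within 5 SD of its mean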;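 note: negative B-score means less thallium flux so channel inhibition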
KCNQ1 act = potentiators or activators of human KCNQ1 potassium channel; P51787; CHO-K1 KCNQ1, thallium flux FluxOR fluorescence; hits give high values; B-score at 10 µM; hit rate 0.35% among 310,000;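 active = fluorescence ratio B-score, a plate-corrected score, at least three library SD, with initial intensity B-score within 5 SD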
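Material: CHO-K1 cells stably expressing KCNQ1. Medium: assay buffer for compound exposure, DMSO matched across wells. Reagent: K+/Tl+ depolarizing stimulus. Compound dosing: single-concentration screen. Times: 37 °C overnight plating, 90-min dark dye load, 20-min compound pretreatment. Technique: FluxOR Tl+ flux fluorescence.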
KCNQ1 inh valid = reconfirmed blocker of the human KCNQ1 potassium channel. inhibition, % at 10 µM. KCNQ1 cell line, FluxOR thallium flux fluorescence. shares compounds with KCNQ1 block. hit rate 93% among 1,600. AID 588353;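 active = primary screen active, with duplicate mean exceeding buffer control mean plus 3 SD of buffer wells, cut at about 28% in these data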;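 note: 0% = buffer control ratio and 100% = XE991 inhibitor control ratio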
CHO KCNQ1 ctr = KCNQ1 inhibitor counter-screen hit in parental CHO cells; shares compounds with KCNQ1 block; parental CHO-K1, FluxOR thallium flux fluorescence ratio; hits give low values; zero means no signal rise above baseline; fluorescence ratio (Tl flux) at 10 µM; hit rate 21% among 1,600; AID 588366;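 active = mean of duplicate thallium-flux fluorescence ratios in parental host cells more than 5 SD below the buffer control mean, cut at about 0.38 in these data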;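 note: ratio is peak minus minimum fluorescence divided by baseline fluorescence; actives read low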
KCNQ1 APC inh = blocks human KCNQ1 current in automated patch clamp; shares compounds with KCNQ1 block; KCNQ1-CHO cells; calls only at 10 µM; hit rate 20% among 490;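 active = KCNQ1 current drop exceeding 3 SD of negative control wells, seen in both duplicate runs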;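 note: steady state current during a 2 s step from -80 to +40 mV; negative values mean current inhibition and positive values mean potentiation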
KCNQ2 spec = KCNQ1 inhibitor that also blocks rat KCNQ2 channel. AID 651746. inhibition, % at 10 µM. shares compounds with KCNQ1 block. hit rate 71% among 1,600. KCNQ2 cells, FluxOR thallium flux fluorescence;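 active = mean percent inhibition of the KCNQ2 thallium signal more than 5 SD above the buffer-only control wells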;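 note: KCNQ2 expressed in CHO cells; 0% = buffer control wells and 100% = XE-991 inhibitor control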
KCNQ1-KCNE1 inh = human KCNQ1/KCNE1 inhibition in KCNQ1 specificity screen | hit rate 77% among 1,600 | shares compounds with KCNQ1 block | AID 652147 | KCNQ1/KCNE1 cells, FluxOR thallium flux fluorescence | inhibition, % at 10 µM;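 active = mean percent inhibition of duplicate wells above the buffer-only control mean plus 3 SD of those controls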;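 note: 0% = buffer only wells and 100% = XE-991 inhibitor control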
KCNK9 inh conf = confirmation of human KCNK9 potassium channel inhibitors. hit rate 43% among 4,900. inhibition, % at 10 µM. HEK293 KCNK9 cells, FluxOR thallium flux fluorescence. shares compounds with KCNK9 inh;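 active = thallium signal inhibited by more than 5 SD of the compound-free buffer control wells, on both duplicate plates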;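 note: 0% = assay buffer control wells without compound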
Kir2-1 spec = selectivity of KCNK9 modulators against mouse Kir2.1. Kir2.1 cells, FluxOR thallium flux fluorescence. hit rate 4% among 4,900. AID 492993. inhibition, % at 10 µM. shares compounds with KCNK9 inh;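 active = thallium signal drop more than 5 SD beyond the mean of the no-compound control wells, seen in both duplicate plates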;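 note: signal is fluorescence rise after thallium addition divided by baseline fluorescence; plate controls were assay buffer only for no effect and full block by chlorpromazine control for full effect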
HEK293 Tl ctr = second check of KCNK9 modulator effects in non-induced HEK293 cells. shares compounds with KCNK9 inh. FluxOR thallium flux. inhibition, % at 10 µM. hit rate 40% among 4,900. AID 492997;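 active = thallium signal drop beyond 5 SD of the untreated control mean, on both duplicate plates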;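 note: plate controls were buffer only IC0 wells for no effect and SID17386958 at its maximal inhibitory level for full effect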
* hit, by the source's call; i = inactive; · = no result shown; + = active, no number.

SMILES	KCNK3 inh	hERG protect	Kir21 block	KCNQ1 block	KCNK9 inh	KCNQ1 act	KCNQ1 inh valid	CHO KCNQ1 ctr	KCNQ2 spec	KCNQ1-KCNE1 inh	others
N#CC1=C(N)NC(SCc2ccc(Cl)cc2)=C(C#N)C12CCCCC2	i	-18	-0.21	16*	i	i	151*	0.38*	121%*	185%*
Cn1cc(S(=O)(=O)N2CCN(c3cccc(Cl)c3)CC2)c(=O)n(C)c1=O	i	-10	0.54	i	i	i	·	·	·	·	KCNK9 inh conf=i;Kir2-1 spec=i;HEK293 Tl ctr=i
NS(=O)(=O)c1cccc(NC(=O)CSc2nc3nc(-c4cccs4)cc(C(F)(F)F)c3c(=O)[nH]2)c1	i	-12	-1.2	i	i	i	·	·	·	·
Cc1cccc(N(CC(=O)NC2CC3CCC2C3)S(=O)(=O)c2ccccc2)c1 (centres undefined)	i	-7	-0.33	6*	i	i	50*	0.43	79%*	61%*	KCNK9 inh conf=i;Kir2-1 spec=i;HEK293 Tl ctr=i
CC(C)(C)n1nnnc1C(c1ccncc1)N(Cc1ccccc1)Cc1ccco1 (centres undefined)	i	-13	-1.5	i	i	i	·	·	·	·
COc1ccc(Nc2nc(-c3cc4cccc(OC)c4oc3=O)cs2)cc1	i	-6	0.05	i	i	i	·	·	·	·
CC1Cc2ccccc2N1C(=O)CNc1ccccc1N1CCCCC1 (centres undefined)	i	-14	1.2	7*	i	i	81*	0.45	101%*	86%*
COc1cccc(C(=O)NC(C)c2cccc3ccccc23)c1OC (centres undefined)	i	-10	-2.5	i	i	i	·	·	·	·
O=C(COC(=O)c1ccc(Cl)cc1)NC(=O)NC1CCCC1	i	·	·	·	·	·	·	·	·	·
c1ccc(-c2cn3nc4c(nc3n2)CCCC4)cc1	i	-17	-1.4	8*	i	i	40*	0.4	76%*	76%*
CCOc1ccc(N(CC(=O)NC2CC3CCC2C3)S(=O)(=O)c2ccc(C)cc2)cc1 (centres undefined)	i	-8	0.05	8*	i	i	100*	0.46	94%*	100%*	KCNQ1 APC inh=+
Fc1ccc(CSc2nc3ccccc3[nH]2)c2ccccc12	i	-13	-0.04	6*	i	i	124*	0.35*	107%*	124%*
Cc1ccccc1Nc1nc(NCc2ccco2)c2ccccc2n1	-14*	-25	-13*	14*	-12*	i	162*	0.37*	115%*	+	KCNK9 inh conf=54%*;Kir2-1 spec=85%*;HEK293 Tl ctr=40%*
O=C(Nc1ccc(OC(F)(F)F)cc1)Nc1cccnc1	i	-7	1.9	6*	i	i	40*	0.48	i	i
O=C(Nc1nc2ccc(F)cc2s1)C1CCN(S(=O)(=O)c2cc([N+](=O)[O-])ccc2Cl)CC1	i	-19	0.1	15*	i	i	158*	0.37*	118%*	198%*
CCc1ccc(-c2cc(C)no2)cc1S(=O)(=O)N1CCN(c2cc(C)ccc2C)CC1	i	-8	-0.04	i	i	i	·	·	·	·	KCNK9 inh conf=i;Kir2-1 spec=i;HEK293 Tl ctr=i
COCc1ccc(C(=O)N2CCCC(C(=O)c3ccc(SC)cc3)C2)s1 (centres undefined)	i	-2	-0.54	i	i	i	·	·	·	·	KCNK9 inh conf=i;Kir2-1 spec=i;HEK293 Tl ctr=i
Cc1ccc(Cl)cc1N1CCN(C(=O)CCCn2c(=O)c3cccn3c3cccnc32)CC1	i	-8	0.63	6*	i	i	98*	0.47	107%*	177%*	KCNQ1 APC inh=i
CCc1ccc(C(O)(C(C)C)C(CN2CCOCC2)c2ccccc2)cc1 (centres undefined)	i	-5	-1.3	6*	i	i	65*	0.46	i	80%*
COc1ccc(S(=O)(=O)N2CCN(c3cccc(C)c3C)CC2)cc1	i	-9	1.4	9*	i	i	+	0.35*	i	i	KCNK9 inh conf=i;Kir2-1 spec=i;HEK293 Tl ctr=i
c1ccc(CC2CCN(C3=Nc4cccc5cccc3c45)CC2)cc1	i	-35	-1.4	13*	-9*	i	150*	0.34*	121%*	135%*	KCNK9 inh conf=36%*;Kir2-1 spec=35%*;HEK293 Tl ctr=38%*
Cc1c(N(C)C)nc2ccccc2c1N	i	0	0.13	i	i	i	·	·	·	·
CCOc1ccc(NC(=O)CN2CCN(C3c4ccccc4-c4ccccc43)CC2)cc1	i	-8	-0.56	i	i	i	·	·	·	·
COc1ccc(NC2CCCN(C(=O)c3cc(CC(C)C)nc(N)n3)C2)cc1 (centres undefined)	i	-6	1.3	i	i	i	·	·	·	·
CCN(CC)S(=O)(=O)c1cc(C(=O)N2CCc3ccccc32)ccc1Cl	i	-13	-0.78	i	i	i	·	·	·	·	KCNK9 inh conf=i;Kir2-1 spec=i;HEK293 Tl ctr=i
Cc1ccc(C(C)C)c(OCC(=O)NS(=O)(=O)c2ccc(Cl)cc2)c1	i	-8	0.2	i	i	i	·	·	·	·
Cc1ccc(-c2csc(=Nc3cccnc3)n2CCCn2ccnc2)cc1C	i	-17	-4.5*	12*	i	i	42*	0.45	80%*	i
COc1ccc(C(C)=O)cc1CSc1nncn1C	i	-4	-0.82	8*	i	i	64*	0.43	60%*	35%*
COc1ccccc1CC(Cc1nc2ccccc2[nH]1)c1nc2ccccc2[nH]1 (centres undefined)	i	-18	0.81	8*	i	i	47*	0.42	69%*	46%*
